Test results as given in publication PMC4529372 (Biological psychiatry, 2015).

Tests used:
[1] = target: Norepinephrine transporter (Homo sapiens, UniProt P23975); assay: radioligand binding displacement
Procedure, shortened: (§1)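 Off-target screen by radioligand binding displacement, run per published methods with reference standards in each assay. […] Recombinant human targets were expressed in CHO-K1 cells (A3, dopamine transporter), Sf9 insect cells (α2A), CHO cells (DOP) and MDCK cells (norepinephrine transporter). IC50, where determined, came from non-linear least-squares regression.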

hmGluR2/hCaR* = assay: fluorescence-based functional assay, HEK […] cells; format: cell-based, Homo sapiens; conditions: read-out: Effect; positive allosteric modulator; with 0.02 μM DCG-IV as agonist
Adenosine A3 = target: T1, Adenosine A3 (Homo sapiens, UniProt P0DMS8); assay: radioligand binding displacement; conditions: read-out: % inhibition at 10 μM
T1 sequence (P0DMS8 1-318): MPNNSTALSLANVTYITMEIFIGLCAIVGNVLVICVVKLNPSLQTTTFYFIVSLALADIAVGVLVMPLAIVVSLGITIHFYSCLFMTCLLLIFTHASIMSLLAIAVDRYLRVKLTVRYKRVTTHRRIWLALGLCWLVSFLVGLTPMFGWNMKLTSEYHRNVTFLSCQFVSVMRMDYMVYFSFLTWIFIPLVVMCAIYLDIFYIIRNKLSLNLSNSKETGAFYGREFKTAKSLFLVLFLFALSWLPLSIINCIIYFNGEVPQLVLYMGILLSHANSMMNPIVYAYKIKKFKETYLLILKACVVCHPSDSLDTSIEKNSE
Procedure, shortened: as §1

Chain of Norepinephrine transporter (P23975 whole entry): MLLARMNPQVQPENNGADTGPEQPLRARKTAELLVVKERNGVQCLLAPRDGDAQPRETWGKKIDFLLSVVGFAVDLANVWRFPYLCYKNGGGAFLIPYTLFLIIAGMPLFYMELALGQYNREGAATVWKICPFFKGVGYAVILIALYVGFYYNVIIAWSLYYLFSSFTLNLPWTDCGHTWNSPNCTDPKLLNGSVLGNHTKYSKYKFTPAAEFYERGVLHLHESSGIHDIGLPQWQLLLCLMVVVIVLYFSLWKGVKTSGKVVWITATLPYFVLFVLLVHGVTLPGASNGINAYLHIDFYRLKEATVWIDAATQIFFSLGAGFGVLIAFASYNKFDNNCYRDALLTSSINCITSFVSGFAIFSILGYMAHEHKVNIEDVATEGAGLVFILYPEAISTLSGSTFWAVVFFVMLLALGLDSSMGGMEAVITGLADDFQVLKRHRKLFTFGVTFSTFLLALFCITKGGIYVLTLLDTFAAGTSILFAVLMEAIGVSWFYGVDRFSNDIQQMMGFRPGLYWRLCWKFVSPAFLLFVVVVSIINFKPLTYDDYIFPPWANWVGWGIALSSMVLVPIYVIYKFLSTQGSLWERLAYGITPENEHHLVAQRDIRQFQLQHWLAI

Compound Cc1cc(-c2nc(CN3CCNCC3)no2)cc2c1C(=O)N(Cc1ccc(OC(F)(F)F)cc1)C2 [AZD8529, 7-methyl-5-(3-piperazin-1-ylmethyl-[1,2,4]oxadiazol-5-yl)-2-(4-trifluoromethoxybenzyl)-2,3-dihydroisoindol-1-one] has an IC50 [1] of 4730 nM, an EC50 (hmGluR2/hCaR*) of 285 ± 20 nM and an inhibition at 10 µM (Adenosine A3) of 51%.
